Twelve compounds from ChEMBL document CHEMBL4818997, “Synthesis and structure-activity studies of novel anhydrohexitol-based Leucyl-tRNA synthetase inhibitors” (Eur J Med Chem, 2021) can be followed below.

Activity calls are given as the source filed them. No cut-off for these calls is given here.

Test [1] concerns Mycobacterium tuberculosis. Briefly: Antibacterial activity against Mycobacterium tuberculosis H37Ra […] assessed as inhibition of bacterial growth at 128 uM measured after 17 hrs by resazurin based flourimetric assay. It is filed as functional. The essentials:
(§1)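 M. tuberculosis H37Ra cultured in 7H9 + 10% OADC at 37 °C. Compounds serially pre-diluted 2-fold in DMSO, then diluted in water, final DMSO <1%, top concentration 128 µM. Inoculum 5×10^3 CFU/ml. After 17 h, resazurin added, 1/2 h at 37 °C, fluorescence read (ex 550/em 590 nm). Growth expressed as % reduction versus untreated and medium controls; IC50 derived.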

The subject of test [2] is Escherichia coli. Briefly: Antibacterial activity against Escherichia coli ATCC8739 at 64 uM measured after 17 hrs by resazurin based flourimetric assay. It is filed as functional, organism-based. In outline:
(§2)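 Bacteria grown in Mueller Hinton broth at 37 °C, inoculum 5×10^3 CFU/ml. […] After 17 h, resazurin was added for 1/2 h and fluorescence read (ex 550/em 590 nm). Results are % growth reduction versus untreated and medium-only wells.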
For orientation: Alamar Blue is a resazurin reagent that responds to reducing activity.

The test system of test [3] is Staphylococcus aureus. The test is described as follows: Antibacterial activity against Staphylococcus aureus ATCC6538 at 64 uM measured after 17 hrs by resazurin based flourimetric assay. Type of test: functional, organism-based. The essentials: as §2
The subject of the next test is Candida albicans. Briefly: Antifungal activity against Candida albicans at 64 uM measured after 17 hrs by resazurin based flourimetric assay. Type of test: functional, organism-based. In outline: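 Compounds were 4-fold serially diluted in RPMI with 1% DMSO background, from 64.0 µM down to 3.9×10^-3 µM. Miconazole 0.25 µM served as positive control.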
In another test the target is Leucine--tRNA ligase (Escherichia coli (strain K12), UniProt P07813). Briefly: Inhibition of recombinant Escherichia coli LeuRS assessed as inhibition of 14C-radiolabelled leucine transfer to tRNA leucine preincubated for 10 mins followed by addition of ATP and measured after 4 mins by Scintillation counting method. The conditions noted are these: read-out: Ki(app).

In test [4] the test system is Mycobacterium tuberculosis. Briefly: Antibacterial activity against Mycobacterium tuberculosis H37Ra […] assessed as inhibition of bacterial growth measured after 17 hrs by resazurin based flourimetric assay. Type of test: functional, organism-based. The essentials: as §1
The test system of test [5] is Staphylococcus aureus. The test is described as follows: Antibacterial activity against Staphylococcus aureus ATCC6538 assessed as inhibition of bacterial growth measured after 17 hrs by resazurin based flourimetric assay. It is filed as functional, organism-based. As to conditions: ATCC6538, 17 h. The essentials:
as §2

The subject of test [6] is Escherichia coli. The test is described as follows: Antibacterial activity against Escherichia coli ATCC8739 assessed as inhibition of bacterial growth measured after 17 hrs by resazurin based flourimetric assay. Type of test: functional, organism-based. The conditions noted are these: ATCC8739, ATCC 8739, 17 h. In outline:
as §2

Sequence of Leucine--tRNA ligase (P07813 whole entry): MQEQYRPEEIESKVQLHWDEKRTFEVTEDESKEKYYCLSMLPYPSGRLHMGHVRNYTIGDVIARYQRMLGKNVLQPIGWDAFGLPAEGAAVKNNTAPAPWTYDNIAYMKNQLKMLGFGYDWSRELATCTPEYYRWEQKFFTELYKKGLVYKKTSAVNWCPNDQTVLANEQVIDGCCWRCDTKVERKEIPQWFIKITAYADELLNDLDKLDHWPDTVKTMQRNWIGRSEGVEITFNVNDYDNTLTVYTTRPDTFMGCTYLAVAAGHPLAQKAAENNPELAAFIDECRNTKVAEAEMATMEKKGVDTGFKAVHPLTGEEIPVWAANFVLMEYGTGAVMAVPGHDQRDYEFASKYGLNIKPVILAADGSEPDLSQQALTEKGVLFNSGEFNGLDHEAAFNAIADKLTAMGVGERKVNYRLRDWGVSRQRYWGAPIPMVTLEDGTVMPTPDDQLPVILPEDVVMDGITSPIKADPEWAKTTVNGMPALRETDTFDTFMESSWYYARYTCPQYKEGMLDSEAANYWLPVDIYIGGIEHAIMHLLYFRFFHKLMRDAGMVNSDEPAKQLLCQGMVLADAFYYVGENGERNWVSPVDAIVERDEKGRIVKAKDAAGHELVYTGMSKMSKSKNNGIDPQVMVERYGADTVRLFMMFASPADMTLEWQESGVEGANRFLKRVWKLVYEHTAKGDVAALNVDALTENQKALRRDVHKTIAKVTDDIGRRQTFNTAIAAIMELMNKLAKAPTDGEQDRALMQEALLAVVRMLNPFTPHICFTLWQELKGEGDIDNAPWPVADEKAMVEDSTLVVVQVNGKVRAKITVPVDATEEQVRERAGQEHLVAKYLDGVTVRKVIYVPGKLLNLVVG

Usually inhibition stands for the percentage by which the read-out fell short of the control. Turning to `CC(C)C[C@H](N)C(=O)NS(=O)(=O)OC[C@H]1OC[C@@H](CCCn2cc(CCc3ccccc3)nn2)[C@H](O)[C@@H]1O`, the inhibition at 128 µM in test [1] worked out at 38.2%. Also, the result in the test on Escherichia coli [2], in the test on Staphylococcus aureus [3] and in the test on Candida albicans was inactive. The Ki at Leucine--tRNA ligase was 108 nM.
As for `CC(C)C[C@H](N)C(=O)NS(=O)(=O)OC[C@H]1OC[C@@H](CCCn2cc(CN)nn2)[C@H](O)[C@@H]1O`, in test [1], the inhibition at 128 µM amounted to 9.44%. For the same compound, the outcome in the test with Escherichia coli [2], with Staphylococcus aureus [3] and in the test on Candida albicans was inactive. Further, the Ki at Leucine--tRNA ligase amounted to 2970 nM.
For the compound `CCCCCCCCc1cn(CCC[C@@H]2CO[C@H](COS(=O)(=O)NC(=O)[C@@H](N)CC(C)C)[C@@H](O)[C@H]2O)nn1`, the inhibition at 128 µM in test [1] was determined as 4.26%. For the same compound, the result in the test with Escherichia coli [2], in the test on Staphylococcus aureus [3] and in the test on Candida albicans was inactive. In addition, the Ki at Leucine--tRNA ligase came to 52.4 nM.
What is called IC50 is the concentration that inhibits the measured activity by half. On to `CCCCCc1ccc(-c2cn(CCC[C@@H]3CO[C@H](COS(=O)(=O)NC(=O)[C@@H](N)CC(C)C)[C@@H](O)[C@H]3O)nn2)cc1`, for which the inhibition at 128 µM in test [1] is 86.1%. For the same compound, the outcome with Escherichia coli [2], in the test on Staphylococcus aureus [3] and in the test on Candida albicans was inactive. The IC50 in test [4] came to 24700 nM. In addition, the Ki at Leucine--tRNA ligase came out at 5.51 nM.
For the compound `CC(C)C[C@H](N)C(=O)NS(=O)(=O)OC[C@H]1OC[C@@H](CCCn2cc(CNC(=O)c3ccccc3)nn2)[C@H](O)[C@@H]1O`, the result in the test with Escherichia coli [2], in the test on Staphylococcus aureus [3] and in the test on Candida albicans was inactive. In addition, the Ki on Leucine--tRNA ligase was determined as 31.3 nM.
With `CC(C)C[C@H](N)C(=O)NS(=O)(=O)OC[C@H]1OC[C@@H](CCCn2cc(CNCc3ccccc3)nn2)[C@H](O)[C@@H]1O`, the inhibition at 128 µM in test [1] is 12.1%. The outcome in the test with Escherichia coli [2], in the test with Staphylococcus aureus [3] and in the test on Candida albicans was inactive. On Leucine--tRNA ligase, the Ki came to 1260 nM.
Consider `CC(C)C[C@H](N)C(=O)NS(=O)(=O)OC[C@H]1OC[C@@H](CCCn2cc(CCCCO)nn2)[C@H](O)[C@@H]1O`, for which the inhibition at 128 µM in test [1] was determined as 23.2%. The outcome in the test on Escherichia coli [2], with Staphylococcus aureus [3] and in the test with Candida albicans was inactive. In addition, the Ki on Leucine--tRNA ligase stood at 388 nM.
As for `C[C@H]1c2cccc(O)c2C(=O)C2=C(O)[C@]3(O)C(=O)C(C(N)=O)=C(O)[C@@H](N(C)C)[C@@H]3[C@@H](O)[C@@H]21` [DOXYCYCLINE], the 50% inhibitory concentration (IC50) came out at 110 nM in the test with Staphylococcus aureus [5] and 730 nM in the test on Escherichia coli [6].
Regarding `CC(C)C[C@H](N)C(=O)NS(=O)(=O)OC[C@H]1O[C@@H](CCn2nnc(-c3ccccc3)n2)[C@H](O)[C@@H]1O`, in test [1], the inhibition at 128 µM amounted to 49.8%. Further, the result in the test on Escherichia coli [2], with Staphylococcus aureus [3] and with Candida albicans was inactive. For the same compound, the Ki at Leucine--tRNA ligase was determined as 30.9 nM.
Consider `CC(C)C[C@H](N)C(=O)NS(=O)(=O)OC[C@H]1OC[C@@H](CCCn2cc(-c3ccc(OC(F)(F)F)cc3)nn2)[C@H](O)[C@@H]1O`, for which the inhibition at 128 µM in test [1] was determined as 27.8%. Further, the outcome in the test with Escherichia coli [2], with Staphylococcus aureus [3] and with Candida albicans was inactive. Moreover, the Ki on Leucine--tRNA ligase stood at 17.8 nM.
With `COc1c(N2C[C@@H]3CCCN[C@@H]3C2)c(F)cc2c(=O)c(C(=O)O)cn(C3CC3)c12` [MOXIFLOXACIN], the concentration for half-maximal inhibition (IC50) in test [4] amounted to 250 nM.
With `CC(C)C[C@H](N)C(=O)NS(=O)(=O)OC[C@H]1OC[C@@H](CCCn2cc(-c3cccnc3)nn2)[C@H](O)[C@@H]1O`, the inhibition at 128 µM in test [1] is 16.9%. Besides, the result in the test with Escherichia coli [2], in the test on Staphylococcus aureus [3] and with Candida albicans was inactive. The Ki at Leucine--tRNA ligase is 31.6 nM.
